Test results published in ChEMBL document CHEMBL1138512, “A class of 2,4-bisanilinopyrimidine Aurora A inhibitors with unusually high selectivity against Aurora B” (J Med Chem, 2009).

What was measured:
[1] = biological target: Cyclin-dependent kinase 1/cyclin B1 (Homo sapiens) (UniProt P06493+P14635); test: Inhibition of CDK1/cyclin B at 1 uM
[2] = biological target: Mitogen-activated protein kinase 14 (Homo sapiens) (UniProt Q16539); test: Inhibition of P38alpha at 1 uM
[3] = biological target: Serine/threonine-protein kinase Nek9 (Homo sapiens) (UniProt Q8TD19); test: Inhibition of NEK9 at 1 uM
[4] = biological target: Receptor tyrosine-protein kinase erbB-2 (Homo sapiens) (UniProt P04626); test: Inhibition of HER2 at 1 uM
[5] = biological target: Mitogen-activated protein kinase kinase kinase kinase 2 (Homo sapiens) (UniProt Q12851); test: Inhibition of GCK at 1 uM
[6] = biological target: Serine/threonine-protein kinase Nek1 (Homo sapiens) (UniProt Q96PY6); test: Inhibition of NEK1 at 1 uM
[7] = biological target: Serine/threonine-protein kinase Chk2 (Homo sapiens) (UniProt O96017); test: Inhibition of CHK2 at 1 uM
[8] = biological target: Serine/threonine-protein kinase Nek6 (Homo sapiens) (UniProt Q9HC98); test: Inhibition of NEK6 at 1 uM
[9] = biological target: Serine/threonine-protein kinase MRCK alpha (Homo sapiens) (UniProt Q5VT25); test: Inhibition of MRCKalpha at 1 uM
[10] = biological target: Casein kinase I isoform alpha (Homo sapiens) (UniProt P48729); test: Inhibition of CK1alpha1 at 1 uM
[11] = biological target: Ribosomal protein S6 kinase beta-1 (Homo sapiens) (UniProt P23443); test: Inhibition of p70S6K at 1 uM
[12] = biological target: Receptor-type tyrosine-protein kinase FLT3 (Homo sapiens) (UniProt P36888); test: Inhibition of FLT3 at 1 uM
[13] = biological target: Serine/threonine-protein kinase Sgk1 (Homo sapiens) (UniProt O00141); test: Inhibition of SGK1 at 1 uM
HT-29 = test: Antiproliferative activity against human HT-29 cells after 4 days by celltiter assay; type: functional, cell-based; conditions: HT-29, 96 h
[14] = biological target: Casein kinase I isoform delta (Homo sapiens) (UniProt P48730); test: Inhibition of CK1delta at 1 uM
[15] = biological target: G protein-coupled receptor kinase 4 (Homo sapiens) (UniProt P32298); test: Inhibition of GRK4 at 1 uM
[16] = biological target: 5'-AMP-activated protein kinase catalytic subunit alpha-1 (Homo sapiens) (UniProt Q13131); test: Inhibition of AMPK A1/B1/G1 at 1 uM
[17] = biological target: Ephrin type-B receptor 1 (Homo sapiens) (UniProt P54762); test: Inhibition of EPHB1 at 1 uM
[18] = biological target: Glycogen synthase kinase-3 beta (Homo sapiens) (UniProt P49841); test: Inhibition of GSK3-beta at 1 uM
[19] = biological target: Hepatocyte growth factor receptor (Homo sapiens) (UniProt P08581); test: Inhibition of c-Met at 1 uM
[20] = biological target: Dual specificity protein kinase CLK1 (Homo sapiens) (UniProt P49759); test: Inhibition of CLK1 at 1 uM
[21] = biological target: Serine/threonine-protein kinase Nek2 (Homo sapiens) (UniProt P51955); test: Inhibition of NEK2 at 1 uM
[22] = biological target: Beta-adrenergic receptor kinase 1 (Homo sapiens) (UniProt P25098); test: Inhibition of GRK2 at 1 uM
[23] = biological target: T1, Cyclin-dependent kinase 2 (Homo sapiens, UniProt P24941); test: Inhibition of CDK2/cyclin A at 1 uM
Aurora kinase B [24] = biological target: T2, Aurora kinase B (Homo sapiens, UniProt Q96GD4); test: Inhibition of Aurora B in human HT29 cells assessed as complete loss of phospho-histone H3 staining by immunofluorescence assay; type: cell-based, HT-29
How it was run: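 Immunofluorescence for phospho-S10 histone H3 in HCT116 or HT29 cells, scored visually. Value taken as the lowest inhibitor concentration giving complete loss of staining, so it lies above the IC50. Units µM.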

Aurora kinase B [25] = biological target: Aurora kinase B (Homo sapiens, UniProt Q96GD4, E161T); test: Inhibition of N-terminal flag-tagged Aurora B E161T mutant expressed in Escherichia coli BL21-DE3
[26] = biological target: Epidermal growth factor receptor (Homo sapiens) (UniProt P00533); test: Inhibition of ErbB1 at 1 uM
[27] = biological target: Serine/threonine-protein kinase Chk1 (Homo sapiens) (UniProt O14757); test: Inhibition of CHK1 at 1 uM
[28] = biological target: Dual specificity tyrosine-phosphorylation-regulated kinase 3 (Homo sapiens) (UniProt O43781); test: Inhibition of DYRK3 at 1 uM
[29] = biological target: Ephrin type-A receptor 1 (Homo sapiens) (UniProt P21709); test: Inhibition of EPHA1 at 1 uM
[30] = biological target: Cytoplasmic tyrosine-protein kinase BMX (Homo sapiens) (UniProt P51813); test: Inhibition of BMX at 1 uM
[31] = biological target: High affinity nerve growth factor receptor (Homo sapiens) (UniProt P04629); test: Inhibition of TRKA at 1 uM
[32] = biological target: Inhibitor of nuclear factor kappa-B kinase subunit beta (Homo sapiens) (UniProt O14920); test: Inhibition of IKK-beta at 1 uM
[33] = biological target: Activin receptor type-1B (Homo sapiens) (UniProt P36896); test: Inhibition of ALK4 at 1 uM
[34] = biological target: Insulin receptor (Homo sapiens) (UniProt P06213); test: Inhibition of INSR at 1 uM
[35] = biological target: Calcium/calmodulin-dependent protein kinase type 1D (Homo sapiens) (UniProt Q8IU85); test: Inhibition of CaMK1delta at 1 uM
[36] = biological target: Serine/threonine-protein kinase pim-1 (Homo sapiens) (UniProt P11309); test: Inhibition of PIM1 at 1 uM
[37] = biological target: T1, Cyclin-dependent kinase 2; test: Inhibition of CDK2/cyclin A
[38] = biological target: Mitogen-activated protein kinase 8 (Homo sapiens) (UniProt P45983); test: Inhibition of JNK1 at 1 uM
Aurora kinase B [39] = biological target: T2, Aurora kinase B; test: Inhibition of Aurora B at 1 uM
[40] = biological target: Phosphorylase b kinase gamma catalytic chain, skeletal muscle/heart isoform (Homo sapiens) (UniProt Q16816); test: Inhibition of PHKG1 at 1 uM
[41] = biological target: Serine/threonine-protein kinase PLK2 (Homo sapiens) (UniProt Q9NYY3); test: Inhibition of PLK2 at 1 uM
[42] = biological target: Dual specificity mitogen-activated protein kinase kinase 1 (Homo sapiens) (UniProt Q02750); test: Inhibition of MEK1 at 1 uM
[43] = biological target: Serine/threonine-protein kinase Nek4 (Homo sapiens) (UniProt P51957); test: Inhibition of NEK4 at 1 uM
[44] = biological target: Cyclin-dependent kinase 5/CDK5 activator 1 (Homo sapiens) (UniProt Q00535+Q15078); test: Inhibition of CDK5/p25 at 1 uM; type: protein-complex assay
[45] = biological target: Aurora kinase C (Homo sapiens) (UniProt Q9UQB9); test: Inhibition of Aurora C at 1 uM
[46] = biological target: Mitogen-activated protein kinase 1 (Homo sapiens) (UniProt P28482); test: Inhibition of ERK2 at 1 uM

T2 sequence (Q96GD4 whole entry): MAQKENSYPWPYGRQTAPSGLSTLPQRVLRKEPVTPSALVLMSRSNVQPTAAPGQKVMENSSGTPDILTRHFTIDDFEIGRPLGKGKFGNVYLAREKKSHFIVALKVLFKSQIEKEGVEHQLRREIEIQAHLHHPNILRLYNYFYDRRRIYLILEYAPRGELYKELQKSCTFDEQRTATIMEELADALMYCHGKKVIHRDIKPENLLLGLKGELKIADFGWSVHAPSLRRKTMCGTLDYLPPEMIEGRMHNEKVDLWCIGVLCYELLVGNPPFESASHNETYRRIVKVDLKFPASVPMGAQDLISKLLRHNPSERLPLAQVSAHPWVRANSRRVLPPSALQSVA
Chain of Epidermal growth factor receptor (Homo sapiens) (P00533 whole entry): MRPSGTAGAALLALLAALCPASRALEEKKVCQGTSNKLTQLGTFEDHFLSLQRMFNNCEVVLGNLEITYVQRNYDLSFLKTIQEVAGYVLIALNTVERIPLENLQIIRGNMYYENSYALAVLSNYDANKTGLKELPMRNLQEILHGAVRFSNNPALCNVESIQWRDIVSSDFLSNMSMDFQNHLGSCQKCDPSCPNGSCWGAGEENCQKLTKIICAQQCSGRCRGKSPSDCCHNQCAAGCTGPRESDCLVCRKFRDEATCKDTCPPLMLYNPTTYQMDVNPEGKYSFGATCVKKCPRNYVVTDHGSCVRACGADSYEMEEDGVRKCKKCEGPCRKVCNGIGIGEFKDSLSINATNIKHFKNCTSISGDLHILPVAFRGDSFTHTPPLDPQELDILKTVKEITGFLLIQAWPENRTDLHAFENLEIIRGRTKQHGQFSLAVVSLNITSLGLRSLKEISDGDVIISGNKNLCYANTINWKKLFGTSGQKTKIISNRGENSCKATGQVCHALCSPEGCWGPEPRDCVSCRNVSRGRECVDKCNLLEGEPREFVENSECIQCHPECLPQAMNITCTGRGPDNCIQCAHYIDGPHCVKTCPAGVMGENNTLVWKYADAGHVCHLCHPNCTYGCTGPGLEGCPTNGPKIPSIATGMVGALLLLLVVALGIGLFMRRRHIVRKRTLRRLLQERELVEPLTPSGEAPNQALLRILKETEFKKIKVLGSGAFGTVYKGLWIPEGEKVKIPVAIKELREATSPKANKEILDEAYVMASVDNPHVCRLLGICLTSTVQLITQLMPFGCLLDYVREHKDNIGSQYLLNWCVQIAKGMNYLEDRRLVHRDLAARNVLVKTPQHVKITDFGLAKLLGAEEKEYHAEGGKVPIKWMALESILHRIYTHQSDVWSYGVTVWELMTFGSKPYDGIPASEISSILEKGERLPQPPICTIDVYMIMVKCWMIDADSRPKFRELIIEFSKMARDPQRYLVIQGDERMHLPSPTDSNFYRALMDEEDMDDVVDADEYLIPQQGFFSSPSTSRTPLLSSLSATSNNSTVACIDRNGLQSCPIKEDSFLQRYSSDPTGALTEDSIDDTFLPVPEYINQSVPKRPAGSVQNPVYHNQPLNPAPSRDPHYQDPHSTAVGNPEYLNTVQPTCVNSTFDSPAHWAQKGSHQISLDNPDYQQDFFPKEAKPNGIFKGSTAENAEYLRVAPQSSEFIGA
Chain of Aurora kinase C (Homo sapiens) (Q9UQB9 whole entry): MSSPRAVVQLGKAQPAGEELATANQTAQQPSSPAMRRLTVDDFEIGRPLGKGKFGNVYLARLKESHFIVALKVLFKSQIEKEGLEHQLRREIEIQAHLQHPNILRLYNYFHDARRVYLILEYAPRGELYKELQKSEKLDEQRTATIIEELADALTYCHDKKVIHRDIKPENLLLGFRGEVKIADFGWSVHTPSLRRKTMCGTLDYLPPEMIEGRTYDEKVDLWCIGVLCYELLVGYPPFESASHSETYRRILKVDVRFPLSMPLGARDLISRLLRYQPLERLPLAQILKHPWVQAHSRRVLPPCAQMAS
Chain of Calcium/calmodulin-dependent protein kinase type 1D (Homo sapiens) (Q8IU85 whole entry, looked up): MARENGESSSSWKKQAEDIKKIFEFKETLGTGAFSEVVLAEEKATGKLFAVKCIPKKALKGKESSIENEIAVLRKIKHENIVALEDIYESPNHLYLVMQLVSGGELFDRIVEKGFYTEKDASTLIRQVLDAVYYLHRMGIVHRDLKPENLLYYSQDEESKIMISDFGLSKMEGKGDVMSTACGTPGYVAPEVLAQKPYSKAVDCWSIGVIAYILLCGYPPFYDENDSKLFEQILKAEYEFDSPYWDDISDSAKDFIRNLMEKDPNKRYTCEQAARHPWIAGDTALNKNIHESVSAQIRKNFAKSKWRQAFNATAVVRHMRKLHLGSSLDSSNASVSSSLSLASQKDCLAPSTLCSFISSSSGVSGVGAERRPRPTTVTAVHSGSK
Chain of Inhibitor of nuclear factor kappa-B kinase subunit beta (Homo sapiens) (O14920 whole entry): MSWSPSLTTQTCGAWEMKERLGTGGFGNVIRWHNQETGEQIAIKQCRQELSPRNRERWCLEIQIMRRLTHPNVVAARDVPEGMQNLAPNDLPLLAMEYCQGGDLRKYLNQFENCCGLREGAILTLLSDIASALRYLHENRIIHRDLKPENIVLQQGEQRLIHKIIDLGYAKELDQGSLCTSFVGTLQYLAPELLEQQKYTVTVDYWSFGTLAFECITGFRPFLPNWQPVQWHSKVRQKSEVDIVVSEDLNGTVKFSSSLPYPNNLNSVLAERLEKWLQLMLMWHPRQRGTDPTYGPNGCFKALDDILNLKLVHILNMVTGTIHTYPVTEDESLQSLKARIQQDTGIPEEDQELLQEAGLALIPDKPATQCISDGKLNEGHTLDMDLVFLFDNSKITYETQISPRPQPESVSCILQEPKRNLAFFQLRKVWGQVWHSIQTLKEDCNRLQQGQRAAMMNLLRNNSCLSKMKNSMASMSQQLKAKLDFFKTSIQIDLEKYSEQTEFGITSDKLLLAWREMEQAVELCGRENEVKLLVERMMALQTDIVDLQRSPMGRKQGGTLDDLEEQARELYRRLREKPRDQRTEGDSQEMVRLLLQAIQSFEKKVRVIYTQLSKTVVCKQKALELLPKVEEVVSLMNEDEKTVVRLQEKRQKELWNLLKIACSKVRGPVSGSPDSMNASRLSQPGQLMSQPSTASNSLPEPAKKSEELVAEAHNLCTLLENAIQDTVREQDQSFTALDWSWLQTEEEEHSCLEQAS
Chain of Serine/threonine-protein kinase Nek2 (Homo sapiens) (P51955 whole entry): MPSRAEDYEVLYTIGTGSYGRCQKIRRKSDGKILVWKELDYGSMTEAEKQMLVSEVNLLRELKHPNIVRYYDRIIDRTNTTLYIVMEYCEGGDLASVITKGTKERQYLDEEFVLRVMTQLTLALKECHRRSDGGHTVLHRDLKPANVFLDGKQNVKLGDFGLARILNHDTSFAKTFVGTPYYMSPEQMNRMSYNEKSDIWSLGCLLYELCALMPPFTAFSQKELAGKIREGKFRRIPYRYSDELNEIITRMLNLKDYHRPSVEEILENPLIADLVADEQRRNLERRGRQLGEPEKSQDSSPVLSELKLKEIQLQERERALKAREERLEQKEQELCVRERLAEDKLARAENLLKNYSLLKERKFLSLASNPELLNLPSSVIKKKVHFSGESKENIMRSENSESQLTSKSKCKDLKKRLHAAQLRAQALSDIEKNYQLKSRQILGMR
Chain of Serine/threonine-protein kinase Chk2 (Homo sapiens) (O96017 whole entry): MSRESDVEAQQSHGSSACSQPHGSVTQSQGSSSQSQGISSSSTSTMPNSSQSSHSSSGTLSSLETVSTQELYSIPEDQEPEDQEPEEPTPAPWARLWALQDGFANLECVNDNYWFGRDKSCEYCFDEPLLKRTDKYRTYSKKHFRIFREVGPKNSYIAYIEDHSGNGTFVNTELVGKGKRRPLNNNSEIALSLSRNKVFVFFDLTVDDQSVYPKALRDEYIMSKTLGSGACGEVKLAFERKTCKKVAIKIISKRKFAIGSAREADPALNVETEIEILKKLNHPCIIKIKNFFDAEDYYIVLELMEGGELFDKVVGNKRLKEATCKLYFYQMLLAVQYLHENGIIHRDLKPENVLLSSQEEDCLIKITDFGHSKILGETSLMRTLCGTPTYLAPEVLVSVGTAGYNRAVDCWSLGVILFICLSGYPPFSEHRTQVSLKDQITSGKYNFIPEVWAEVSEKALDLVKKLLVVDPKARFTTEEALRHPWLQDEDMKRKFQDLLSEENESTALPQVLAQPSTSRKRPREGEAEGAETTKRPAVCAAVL
Chain of Receptor-type tyrosine-protein kinase FLT3 (Homo sapiens) (P36888 whole entry): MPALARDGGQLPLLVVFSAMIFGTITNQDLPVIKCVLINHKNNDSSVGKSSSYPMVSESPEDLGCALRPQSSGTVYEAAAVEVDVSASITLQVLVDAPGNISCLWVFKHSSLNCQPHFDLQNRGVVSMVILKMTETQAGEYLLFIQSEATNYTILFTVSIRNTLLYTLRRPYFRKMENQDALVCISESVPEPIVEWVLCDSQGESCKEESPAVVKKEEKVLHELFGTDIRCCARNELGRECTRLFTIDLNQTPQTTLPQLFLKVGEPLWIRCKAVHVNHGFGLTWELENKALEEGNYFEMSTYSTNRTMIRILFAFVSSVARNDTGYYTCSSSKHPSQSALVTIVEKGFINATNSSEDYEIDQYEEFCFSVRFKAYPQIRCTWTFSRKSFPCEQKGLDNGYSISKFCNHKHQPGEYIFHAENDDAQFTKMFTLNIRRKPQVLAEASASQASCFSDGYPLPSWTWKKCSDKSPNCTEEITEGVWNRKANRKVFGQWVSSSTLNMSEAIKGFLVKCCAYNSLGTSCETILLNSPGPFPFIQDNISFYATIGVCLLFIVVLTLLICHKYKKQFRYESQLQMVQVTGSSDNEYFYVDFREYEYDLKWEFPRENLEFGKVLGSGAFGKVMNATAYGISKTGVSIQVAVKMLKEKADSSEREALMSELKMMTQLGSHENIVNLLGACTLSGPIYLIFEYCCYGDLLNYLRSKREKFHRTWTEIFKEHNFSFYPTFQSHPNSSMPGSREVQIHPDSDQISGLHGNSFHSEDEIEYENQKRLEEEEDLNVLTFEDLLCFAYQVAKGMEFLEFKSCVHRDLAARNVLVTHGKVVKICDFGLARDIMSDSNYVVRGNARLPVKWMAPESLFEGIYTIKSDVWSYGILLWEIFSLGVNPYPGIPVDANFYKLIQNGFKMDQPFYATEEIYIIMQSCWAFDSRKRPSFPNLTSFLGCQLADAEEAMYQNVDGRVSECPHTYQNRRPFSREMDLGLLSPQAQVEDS
Chain of Aurora kinase B (Homo sapiens, UniProt Q96GD4, E161T) (Q96GD4 whole entry E161T): as the sequence (Q96GD4 whole entry) above, with E161T counted along it

inhibition [1]: 15% | inhibition [2]: 28% | inhibition [4]: 4% | inhibition [5]: 10% | inhibition [6]: 29% | inhibition [7]: 12% | inhibition [8]: 8% | inhibition [9]: 11% | inhibition [10]: 3% | inhibition [11]: 17% | inhibition [12]: 91% | inhibition [13]: 7% | IC50 (HT-29): 6.2 µM | inhibition [14]: 11% | inhibition [15]: -1% | inhibition [16]: 20% | inhibition [17]: 25% | inhibition [18]: 30% | inhibition [19]: 14% | inhibition [20]: 13% | inhibition [21]: 25% | inhibition [22]: 8% | inhibition [23]: 15% | IC50 (Aurora kinase B [24]): > 27 µM | IC50 (Aurora kinase B [25]): 0.057 µM | inhibition [26]: 5% | inhibition [27]: 14% | inhibition [28]: 5% | inhibition [29]: 34% | inhibition [30]: 43% | inhibition [31]: 67% | inhibition [32]: 39% | inhibition [33]: 11% | inhibition [34]: 16% | inhibition [35]: 18% | inhibition [36]: 2% | IC50 [37]: > 16 µM | inhibition [38]: 21% | inhibition (Aurora kinase B [39]): 59% | inhibition [40]: 18% | inhibition [41]: 12% | inhibition [42]: 21% | inhibition [43]: 11% | inhibition [44]: 7% | inhibition [45]: 36% | inhibition [46]: 11%
Compound: CC(=O)N1CCN(C(=O)Cc2ccc(Nc3ncc(F)c(Nc4ccc(C(=O)Nc5ccccc5Cl)cc4)n3)cc2)CC1
inhibition [3]: 17%
